Laboratory results from ChEMBL document CHEMBL3826882, “Discovery of 1-((2R,4aR,6R,7R,7aR)-2-Isopropoxy-2-oxidodihydro-4H,6H-spiro[furo[3,2-d][1,3,2]dioxaphosphinine-7,2'-oxetan]-6-yl)pyrimidine-2,4(1H,3H)-dione (JNJ-54257099), a 3'-5'-Cyclic Phosphate Ester Prodrug of 2'-Deoxy-2'-Spirooxetane Uridine Triphosphate Useful for HCV Inhibition” (J Med Chem, 2016).

Columns and labels:
[1] = Stability in dog primary hepatocyte supernatant assessed as parent compound level at 2 uM after 4 to 24 hrs using radiolabeled compound by HPLC analysis; assay type: ADME, cell-based, Canis lupus familiaris; conditions: hepatocytes
Method in brief: (§1)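 Fresh primary hepatocyte cultures incubated with tritiated prodrug (5'-[3H]) at 2 and 62.5 µM for 4 and 24 h. Supernatants taken after protein precipitation and profiled by HPLC with radioactivity detection. Cell lysates profiled for metabolites by radio-LC. Cyclic monophosphate also measured by LC/MS/MS.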

[2] = Prodrug conversion in dog primary hepatocytes assessed as 2'-deoxy-2'-spirooxetane uridine triphosphate level per million cells at 62.5 uM after 4 hrs using radiolabelled compound by LC-MS/MS analysis; assay type: ADME, cell-based, Canis lupus familiaris, Hepatocyte
Method in brief: (§2)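 Study A: fresh primary hepatocyte cultures from mouse, rat, dog and human incubated with tritiated prodrug at 2 or 62.5 µM for 4 or 24 h. Triphosphate in cell lysates reported as pmol/million hepatocytes. Duplicate or single measurements.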

[3] = tested on: Hepatocyte; experiment: Drug metabolism in rat primary hepatocyte supernatant assessed as 1-[(4aR,6R,7R,7aR)-2-hydroxy-2-oxidodihydro-4H-spiro[furo[3,2-d][1,3,2]dioxaphosphinine-7,2'-oxetan]-6-yl]pyrimidine-2,4(1H,3H)-dione formation at 2 to 62.5 uM after 4 to 24 hrs using radiolabelled compound by HPLC analysis; assay type: ADME, cell-based; conditions: hepatocytes; method in brief: as §1
[4] = Drug metabolism in dog primary hepatocyte supernatant assessed as 1-[(4aR,6R,7R,7aR)-2-hydroxy-2-oxidodihydro-4H-spiro[furo[3,2-d][1,3,2]dioxaphosphinine-7,2'-oxetan]-6-yl]pyrimidine-2,4(1H,3H)-dione formation at 2 to 62.5 uM after 4 to 24 hrs using radiolabelled compound by HPLC analysis; assay type: ADME, cell-based, Canis lupus familiaris; conditions: hepatocytes
Method in brief: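 Study A: primary cultured hepatocytes (mouse, rat, dog, human) incubated with 2 or 62.5 µM 5'-[3H]-labelled prodrug for 4 and 24 h. Cell lysates were analysed for triphosphate. Supernatants were protein-precipitated and profiled by HPLC with radioactivity detection. Cyclic monophosphate was also assessed by LC/MS/MS.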

[5] = tested on: Hepatocyte; experiment: Stability in rat primary hepatocyte supernatant assessed as parent compound level at 2 uM after 4 to 24 hrs using radiolabeled compound by HPLC analysis; assay type: ADME, cell-based; conditions: hepatocytes
[6] = tested on: Hepatocyte; experiment: Drug metabolism in human primary hepatocyte supernatant assessed as 1-((4R,5R,7R,8R)-8-hydroxy-7-(hydroxymethyl)-1,6-dioxaspiro[3.4]octan-5-yl)pyrimidine-2,4(1H,3H)-dione formation at 2 to 62.5 uM after 4 to 24 hrs using radiolabeled compound by HPLC analysis; assay type: ADME, cell-based; conditions: hepatocytes; method in brief: as §1
[7] = tested on: Hepatocyte; experiment: Prodrug conversion in human primary hepatocytes assessed as 2'-deoxy-2'-spirooxetane uridine triphosphate level per million cells at 62.5 uM after 4 hrs using radiolabelled compound by LC-MS/MS analysis; assay type: ADME, cell-based; method in brief: as §2
[8] = tested on: Hepatocyte; experiment: Stability in rat primary hepatocytes assessed as parent compound level at 2 to 62.5 uM after 24 hrs using radiolabeled compound by LC-MS/MS analysis; assay type: ADME, cell-based
Method in brief: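 Study A: rat primary cultured hepatocytes incubated with 5'-[3H]-labelled prodrug at 2 and 62.5 µM for 4 and 24h; cell lysates profiled by LC with radioactivity detection. Cyclic monophosphate co-eluted with parent and was assessed separately by LC/MS/MS. Duplicate or single measurements.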

[9] = Prodrug conversion in dog cryopreserved hepatocytes assessed as 2'-deoxy-2'-spirooxetane uridine triphosphate level per million cells at 10 uM after 8 hrs by LC-MS/MS analysis; assay type: ADME, cell-based, Canis lupus familiaris, Hepatocyte
Method in brief: (§3)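 Plated cryopreserved hepatocytes (study B) incubated with 10 µM unlabeled prodrug for 2, 8 or 24 h. Triphosphate measured in cell lysates and expressed as pmol/million hepatocytes. Quantification limit 2 ng/10^6 cells.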

[10] = tested on: Liver; experiment: Tlast in mouse liver assessed as 2'-deoxy-2'-spirooxetane uridine triphosphate at 50 mg/kg, po; assay type: ADME, organism-based; conditions: in vivo
Method in brief: (§4)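 Single oral dose of 50 mg/kg formulated in 20% HP-β-cyclodextrin. Prodrug and its triphosphate were measured in plasma and liver (ng/mL or ng/g) over time, and Cmax, tmax, AUC, tlast and t1/2 were derived. For some analytes, data from two independent studies are reported.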

[11] = tested on: Liver; experiment: Tlast in dog liver assessed as 2'-deoxy-2'-spirooxetane uridine triphosphate at 50 mg/kg, po; assay type: ADME, organism-based, Canis lupus familiaris; conditions: in vivo; method in brief: as §4
[12] = tested on: Hepatitis C virus; experiment: Antiviral activity against HCV genotype 3a infected in homozygous cDNA-uPA chimeric SCID mouse bearing humanized hepatocytes assessed as change in HCV RNA level in serum at 200 mg/kg, po bid administered through gavage for 7 days by RT-PCR method; assay type: functional, Hepacivirus hominis, Hepatocyte
Method in brief: (§5)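 Male chimeric SCID cDNA-uPA+/+ mice with human hepatocyte liver (≥70% replacement by blood human albumin) and serum HCV RNA >1.0×10^6 copies/mL the week before dosing. Oral gavage for 7 days in 20% HP-β-CD, 50-200 mg/kg QD or BID. Serum sampled pre-dose on days 1, 2, 3, 5 and 7. Real-time PCR; mean change in log10 copies/mL, day 7 vs day 1 pre-dose.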

[13] = tested on: Plasma; experiment: Tlast in dog plasma at 50 mg/kg, po; assay type: ADME, organism-based, Canis lupus familiaris; conditions: in vivo; method in brief: as §4
[14] = tested on: Hepatocyte; experiment: Prodrug conversion in human hepatocytes assessed as 2'-deoxy-2'-spirooxetane uridine triphosphate formation in presence of PDE5 inhibitor sildenafil by LC-MS/MS analysis; assay type: ADME, cell-based
[15] = AUC (0 to infinity) in mouse plasma at 50 mg/kg, po; assay type: ADME, organism-based; parameters: dose 50 mg/kg, route oral, time infinity
Method in brief: (§6)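 Oral dose 50 mg/kg, formulated in 20% HP-β-cyclodextrin. Prodrug and triphosphate were measured in plasma and liver (ng/mL or ng/g). Parameters derived were Cmax, tmax, AUC0-last, AUC0-inf and t1/2. Some prodrug data come from two independent studies.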

[16] = tested on: Hepatitis C virus; experiment: Antiviral activity against HCV genotype 3a infected in homozygous cDNA-uPA chimeric SCID mouse bearing humanized hepatocytes assessed as reduction in HCV RNA level in serum administered through oral gavage twice daily daily for 7 days by RT-PCR method; assay type: functional, organism-based; conditions: Hepacivirus hominis, Hepatocyte; method in brief: as §5
[17] = AUC (0 to last) in rat plasma at 50 mg/kg, po; assay type: ADME, organism-based; parameters: dose 50 mg/kg, route oral, time 0 - last; method in brief: as §6
[18] = tested on: Liver; experiment: Cmax in rat liver assessed as 2'-deoxy-2'-spirooxetane uridine triphosphate at 50 mg/kg, po; assay type: ADME, organism-based; parameters: dose 50 mg/kg, route oral; conditions: in vivo
[19] = tested on: Hepatocyte; experiment: Prodrug conversion in rat cryopreserved hepatocytes assessed as 2'-deoxy-2'-spirooxetane uridine triphosphate level per million cells at 10 uM after 2 hrs by LC-MS/MS analysis; assay type: ADME, cell-based; method in brief: as §3
[20] = tested on: Hepatitis C virus; experiment: Antiviral activity against HCV genotype 1a infected in homozygous cDNA-uPA chimeric SCID mouse bearing humanized hepatocytes assessed as change in HCV RNA level in serum at 100 mg/kg, po qd administered through gavage for 7 days by RT-PCR method; assay type: functional, Hepacivirus hominis, subtype 1a, Hepatocyte; method in brief: as §5
[21] = tested on: Hepatitis C virus; experiment: Antiviral activity against HCV genotype 1b infected in human HuH7 cells assessed as inhibition of viral replication after 3 days by luciferase reporter gene assay; assay type: functional, organism-based, Hepacivirus hominis; conditions: Huh-7, 72 h
Method in brief: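 HCV 1b subgenomic luciferase replicon (Huh7-luc, clone ET, adaptive mutations E1202G, T1280I, K1846T). 2,500 cells were incubated with compound over a 9-point, 1/4 dilution series for 3 days. Replication was read as luciferase activity.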

[22] = tested on: Liver; experiment: Tmax in rat liver assessed as 2'-deoxy-2'-spirooxetane uridine triphosphate at 50 mg/kg, po; assay type: ADME, organism-based; conditions: in vivo; method in brief: as §4
[23] = Half life in rat liver at 50 mg/kg, po; assay type: ADME, organism-based
Method in brief: (§7)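 Single oral dose of 50 mg/kg in 20% HP-β-cyclodextrin. Prodrug and triphosphate measured in plasma and liver over time (tlast 6–30 h). Half-life, Cmax, tmax and AUC0-last derived; liver/plasma ratio taken from AUC0-last. Prodrug data pooled from two independent studies.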

[24] = Ratio of AUC (0 to last) in rat liver to AUC (0 to last) in rat plasma; assay type: ADME; method in brief: as §7

## [3H]C1O[P@](=O)(OC(C)C)O[C@@H]2[C@@H]1O[C@@H](n1ccc(=O)[nH]c1=O)[C@@]21CCO1 (some centres undefined)
[1]
  Stability: Stable
[2]
  Drug metabolism: 0.035 pmol
[3]
  Drug metabolism: metabolite_detected
[4]
  Drug metabolism: metabolite_detected
[5]
  Stability: Stable
[6]
  Drug metabolism: metabolite_detected
[7]
  Drug metabolism: 0.24 pmol
[8]
  Stability: Stable

## CC(C)O[P@@]1(=O)OC[C@H]2O[C@@H](n3ccc(=O)[nH]c3=O)[C@@]3(CCO3)[C@@H]2O1
[9]
  Drug metabolism: 0.004 pmol
[10]
  Tlast: 24 h
[11]
  Tlast: 24 h
[12]
  Activity: -1.58
[13]
  Tlast: 24 h
[14]
  Drug metabolism: metabolite_notdetected
[15]
  AUC(0-inf): 2620 ng·h/mL
[16]
  Activity: Dose-dependent effect
[17]
  AUC(0-t): 7330 ng·h/mL
[18]
  Cmax: 73500 ng/g
[19]
  Drug metabolism: 0.181 pmol
[20]
  Activity: -0.83
[21]
  EC50: > 100 µM
[22]
  Tmax: 4 h
[23]
  half-life: 5.3 h
[24]
  Kp: 0.34
